From ChEMBL document CHEMBL1687883, “Dinoxin B, a withanolide from Datura inoxia leaves with specific cytotoxic activities” (J Nat Prod, 2011)

What was measured:
[1] = system: MCF7; assay: Cytotoxicity against human MCF7 cells after 48 hrs by CellTiterGlo luminescent assay; assay type: functional, cell-based; conditions: MCF7, 48 h
Outline: (§1)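 Cells (5000-15 000 per well) were plated and left to adhere for 24 h in standard growth medium under ATCC-recommended conditions. The medium was then replaced and the compound added across varying doses, with DMSO in the final medium. Viability was read by ATP-dependent CellTiter-Glo luminescence, and IC50 values were derived from the dose series.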

[2] = system: MDA-MB-468; assay: Cytotoxicity against human MDA-MB-468 cells after 48 hrs by CellTiterGlo luminescent assay; assay type: functional, cell-based; conditions: MDA-MB-468, 48 h; outline: as §1
[3] = system: T47D; assay: Cytotoxicity against human T47D cells after 48 hrs by CellTiterGlo luminescent assay; assay type: functional, cell-based; outline: as §1
[4] = system: MDA-MB-453; assay: Cytotoxicity against human MDA-MB-453 cells after 48 hrs by CellTiterGlo luminescent assay; assay type: functional, cell-based; conditions: MDA-MB-453, 48 h; outline: as §1
[5] = system: MDA-MB-231; assay: Cytotoxicity against human MDA-MB-231 cells after 48 hrs by CellTiterGlo luminescent assay; assay type: functional, cell-based; conditions: MDA-MB-231, 48 h; outline: as §1
[6] = Cytotoxicity against human Hs 578T cells after 48 hrs by CellTiterGlo luminescent assay; assay type: functional, cell-based; outline: as §1
[7] = system: COLO 205; assay: Cytotoxicity against human COLO205 cells after 48 hrs by CellTiterGlo luminescent assay; assay type: functional, cell-based; conditions: COLO 205, 48 h; outline: as §1
[8] = system: HCT-116; assay: Cytotoxicity against human HCT116 cells after 48 hrs by CellTiterGlo luminescent assay; assay type: functional, cell-based; conditions: HCT-116, 48 h; outline: as §1
[9] = system: SW48; assay: Cytotoxicity against human SW48 cells after 48 hrs by CellTiterGlo luminescent assay; assay type: functional, cell-based; conditions: SW48, 48 h; outline: as §1
[10] = system: RKO; assay: Cytotoxicity against human RKO cells after 48 hrs by CellTiterGlo luminescent assay; assay type: functional, cell-based; outline: as §1
[11] = system: A549; assay: Cytotoxicity against human A549 cells after 48 hrs by CellTiterGlo luminescent assay; assay type: functional, cell-based; conditions: A549, 48 h; outline: as §1
[12] = system: A-427; assay: Cytotoxicity against human A427 cells after 48 hrs by CellTiterGlo luminescent assay; assay type: functional, cell-based; conditions: A-427, 48 h; outline: as §1
[13] = system: HepG2; assay: Cytotoxicity against human HepG2 cells after 48 hrs by CellTiterGlo luminescent assay; assay type: functional, cell-based; conditions: HepG2, 48 h; outline: as §1
[14] = system: Huh-7; assay: Cytotoxicity against human HuH7 cells after 48 hrs by CellTiterGlo luminescent assay; assay type: functional, cell-based; conditions: Huh-7, 48 h; outline: as §1
[15] = Cytotoxicity against human Hep3B cells after 48 hrs by CellTiterGlo luminescent assay; assay type: functional, cell-based, Hep 3B2; outline: as §1
[16] = Cytotoxicity against human NHF177 cells after 48 hrs by CellTiterGlo luminescent assay; assay type: cell-based; conditions: NHF177, 48 h; outline: as §1
[17] = system: HUVEC; assay: Cytotoxicity against human HUVEC cells after 48 hrs by CellTiterGlo luminescent assay; assay type: cell-based; outline: as §1
[18] = system: SK-MEL-28; assay: Cytotoxicity against human SK-MEL-28 cells after 48 hrs by CellTiterGlo luminescent assay; assay type: functional, cell-based; conditions: SK-MEL-28, 48 h; outline: as §1
[19] = system: SK-MEL-5; assay: Cytotoxicity against human SK-MEL-5 cells after 48 hrs by CellTiterGlo luminescent assay; assay type: functional, cell-based; conditions: SK-MEL-5, 48 h; outline: as §1
[20] = system: UACC-62; assay: Cytotoxicity against human UACC62 cells after 48 hrs by CellTiterGlo luminescent assay; assay type: functional, cell-based; conditions: UACC-62, 48 h; outline: as §1
[21] = system: SK-MEL-2; assay: Cytotoxicity against human SK-MEL-2 cells after 48 hrs by CellTiterGlo luminescent assay; assay type: functional, cell-based; conditions: SK-MEL-2, 48 h; outline: as §1
[22] = system: OVCAR-3; assay: Cytotoxicity against human OVCAR3 cells after 48 hrs by CellTiterGlo luminescent assay; assay type: functional, cell-based; conditions: OVCAR-3, 48 h; outline: as §1
[23] = Cytotoxicity against rat IEC-6 cells after 48 hrs by CellTiterGlo luminescent assay; assay type: cell-based; conditions: IEC-6, 48 h; outline: as §1

## CC1=C(CO)C(=O)O[C@@H]([C@@H](CO)[C@H]2CC[C@H]3[C@@H]4CC=C5CC=CC(=O)[C@]5(C)[C@H]4C[C@@H](O)[C@]23C)C1
[1]
  IC50: 870 nM
[2]
  IC50: 750 nM
[3]
  IC50: 990 nM

## CC1=C(CO[C@@H]2O[C@H](CO)[C@@H](O)[C@H](O)[C@H]2O)C(=O)O[C@@H]([C@@H](CO)[C@H]2CC[C@H]3[C@@H]4CC=C5CC=CC(=O)[C@]5(C)[C@H]4C[C@@H](O)[C@]23C)C1 [DINOXIN B]
[4]
  IC50: 3000 nM
[5]
  IC50: 1000 nM
[1]
  IC50: 610 nM
[2]
  IC50: 580 nM
[6]
  IC50: 440 nM
[3]
  IC50: 220 nM
[7]
  IC50: 2200 nM
[8]
  IC50: 1000 nM
[9]
  IC50: 580 nM
[10]
  IC50: 360 nM
[11]
  IC50: 3400 nM
[12]
  IC50: 870 nM
[13]
  IC50: 1500 nM
[14]
  IC50: 1500 nM
[15]
  IC50: 670 nM
[16]
  IC50: 1230 nM
[17]
  IC50: 740 nM
[18]
  IC50: 2300 nM
[19]
  IC50: 1400 nM
[20]
  IC50: 500 nM
[21]
  IC50: 360 nM
[22]
  IC50: 3200 nM
[23]
  IC50: 3300 nM
